Source: paper PMC7413294 (Heterocycles, 2019)
Where “and” joins values, the source holds several entries; their conditions need not be identical. Identical values can stand only once. Like-named read-outs stand apart in the source and are kept apart here.

What was measured:
T-Cav3.2-channel = T-Cav3.2-channel (Mus musculus, UniProt O88427); assay: Whole-cell patch clamp inhibition of T-Cav3.2 channel in mouse DRG neurons; assay type: cell-based
Procedure, shortened: (§1)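 Lumbar DRG neurons from 1–6 month-old C57 mice, digested in HBSS with 1 mg/mL collagenase and 0.5 mg/mL trypsin (35°C, 45–50 min). Neurons triturated, plated on poly-L-ornithine coverslips and kept in modified Krebs solution at 21°C. Whole-cell voltage clamp at room temperature. Compound applied by rapid local solution exchange; currents normalized to control to give % inhibition; sigmoidal dose-response fits.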

Na-channel = assay: Whole-cell patch clamp inhibition of Na-channel in mouse DRG neurons; assay type: cell-based; conditions: for IC50: read-out: IC50, Na- channel in DRG neurons
Procedure, shortened: as §1

K-channel = assay: Whole-cell patch clamp inhibition of K-channel; assay type: cell-based; conditions: mouse DRG neurons
Procedure, shortened: as §1

PTZ-induced seizures = assay: Pentylenetetrazole; assay type: in vivo, mouse; conditions: 30 mg/Kg; for Inhibition ratio (%) of fatality in PTZ-model of mice: 20-min observation period, 100 minus death ratio; for Latency to fatality (minutes) in PTZ model of mice: first 20 minutes of testing
Procedure, shortened: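 Mice received pentylenetetrazol at 40 mg/kg by intraperitoneal injection; test compound groups were compared with vehicle (2% DMSO in 0.5% hydroxypropyl cellulose), […]. Deaths were recorded within a 20-min cutoff. Inhibition ratio was 100 minus the % of mice that died. Latency to fatality was recorded per mouse as mean ± SEM. Experimenters were blinded.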

[1] = molecular target: Cav3.2 channels expressed in HEK-293 cells (Homo sapiens, UniProt O95180); assay: Whole-cell patch clamp inhibition of Cav3.2 channels expressed in HEK293 cells; assay type: cell-based
Sequence of Cav3.2 channels expressed in HEK-293 cells (O95180 whole entry): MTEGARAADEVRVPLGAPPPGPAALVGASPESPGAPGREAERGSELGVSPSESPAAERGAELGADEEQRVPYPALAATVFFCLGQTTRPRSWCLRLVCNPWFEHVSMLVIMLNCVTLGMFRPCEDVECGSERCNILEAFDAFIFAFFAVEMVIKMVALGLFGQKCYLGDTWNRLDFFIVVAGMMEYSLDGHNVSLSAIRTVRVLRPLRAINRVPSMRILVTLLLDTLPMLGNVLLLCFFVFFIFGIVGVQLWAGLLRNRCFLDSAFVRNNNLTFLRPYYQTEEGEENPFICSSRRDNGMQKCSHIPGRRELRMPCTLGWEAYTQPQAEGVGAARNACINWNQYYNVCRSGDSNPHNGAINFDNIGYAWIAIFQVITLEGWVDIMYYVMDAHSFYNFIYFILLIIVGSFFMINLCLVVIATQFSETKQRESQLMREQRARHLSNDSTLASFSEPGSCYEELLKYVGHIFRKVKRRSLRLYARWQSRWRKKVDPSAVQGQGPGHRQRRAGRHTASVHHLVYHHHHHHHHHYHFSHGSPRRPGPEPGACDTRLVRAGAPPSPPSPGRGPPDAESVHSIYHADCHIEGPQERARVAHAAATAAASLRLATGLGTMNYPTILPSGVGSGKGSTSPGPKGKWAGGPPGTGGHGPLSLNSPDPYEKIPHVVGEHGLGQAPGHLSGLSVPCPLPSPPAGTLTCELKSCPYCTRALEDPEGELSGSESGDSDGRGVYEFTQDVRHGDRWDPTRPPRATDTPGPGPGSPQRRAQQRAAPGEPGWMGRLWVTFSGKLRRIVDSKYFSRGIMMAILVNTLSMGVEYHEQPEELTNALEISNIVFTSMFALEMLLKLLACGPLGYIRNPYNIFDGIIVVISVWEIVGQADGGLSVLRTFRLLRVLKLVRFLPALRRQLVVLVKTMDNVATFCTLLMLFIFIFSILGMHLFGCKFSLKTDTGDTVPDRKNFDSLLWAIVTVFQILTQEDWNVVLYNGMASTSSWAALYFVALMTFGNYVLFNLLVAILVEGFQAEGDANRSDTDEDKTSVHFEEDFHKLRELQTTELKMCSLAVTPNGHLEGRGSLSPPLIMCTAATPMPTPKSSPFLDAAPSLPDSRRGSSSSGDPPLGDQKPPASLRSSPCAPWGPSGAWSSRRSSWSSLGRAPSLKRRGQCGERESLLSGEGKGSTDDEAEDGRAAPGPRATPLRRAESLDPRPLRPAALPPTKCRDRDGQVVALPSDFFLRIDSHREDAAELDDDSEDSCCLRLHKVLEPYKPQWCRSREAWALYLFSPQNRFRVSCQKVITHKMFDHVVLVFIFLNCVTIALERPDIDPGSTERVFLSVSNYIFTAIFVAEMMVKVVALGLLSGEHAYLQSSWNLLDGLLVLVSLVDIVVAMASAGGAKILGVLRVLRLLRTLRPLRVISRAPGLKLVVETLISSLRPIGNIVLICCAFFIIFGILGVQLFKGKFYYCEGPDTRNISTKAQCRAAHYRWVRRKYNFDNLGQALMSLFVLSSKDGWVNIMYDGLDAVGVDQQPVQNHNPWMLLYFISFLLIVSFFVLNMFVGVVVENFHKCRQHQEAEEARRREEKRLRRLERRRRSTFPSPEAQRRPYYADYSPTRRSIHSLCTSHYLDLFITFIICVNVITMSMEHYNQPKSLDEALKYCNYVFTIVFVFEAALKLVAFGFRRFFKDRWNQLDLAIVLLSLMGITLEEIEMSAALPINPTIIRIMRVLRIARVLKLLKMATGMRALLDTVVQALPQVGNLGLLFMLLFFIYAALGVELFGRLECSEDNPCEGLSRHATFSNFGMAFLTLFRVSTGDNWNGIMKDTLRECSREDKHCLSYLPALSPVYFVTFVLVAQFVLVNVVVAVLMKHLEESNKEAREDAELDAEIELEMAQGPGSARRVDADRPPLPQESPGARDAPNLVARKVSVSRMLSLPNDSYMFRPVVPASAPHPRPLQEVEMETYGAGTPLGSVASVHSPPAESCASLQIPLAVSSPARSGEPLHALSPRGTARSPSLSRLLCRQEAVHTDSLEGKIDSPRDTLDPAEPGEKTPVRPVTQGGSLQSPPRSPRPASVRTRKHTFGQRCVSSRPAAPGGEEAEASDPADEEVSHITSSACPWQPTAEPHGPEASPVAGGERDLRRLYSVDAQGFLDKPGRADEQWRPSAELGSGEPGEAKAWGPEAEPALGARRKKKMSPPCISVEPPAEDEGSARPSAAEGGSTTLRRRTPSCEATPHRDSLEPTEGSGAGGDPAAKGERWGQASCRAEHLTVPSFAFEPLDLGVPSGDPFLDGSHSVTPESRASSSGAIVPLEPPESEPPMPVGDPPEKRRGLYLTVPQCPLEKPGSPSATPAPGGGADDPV
Procedure, shortened: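 Tetracycline-inducible HEK293 line, G418-selected, reseeded on poly-D-lysine coverslips; Cav3.2 induced after 24 h with 1 µg/mL tetracycline. Whole-cell voltage clamp at room temperature. External solution: choline-Cl/TEA-Cl with 2 mM CaCl2. Internal solution: CsCl/EGTA. Holding potential -100 mV, then 100 ms depolarizing steps of 10 mV at 10 s intervals. Compound applied by rapid solution exchange; currents normalized to control; sigmoidal dose-response fits.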

[2] = tested on: pentylenetetrazole-induced seizures; conditions: 30 mg/Kg; cited from earlier work
T-type calcium channels = conditions: read-out: IC50, T-type calcium channels; cited from earlier work
L-type calcium channels = conditions: read-out: IC50, L-type calcium channels; cited from earlier work
[3] = DRG neuron, read-out: Inhibition (%) of T-Cav3.2- channel in DRG neurons

Sequence of T-Cav3.2-channel (O88427 whole entry): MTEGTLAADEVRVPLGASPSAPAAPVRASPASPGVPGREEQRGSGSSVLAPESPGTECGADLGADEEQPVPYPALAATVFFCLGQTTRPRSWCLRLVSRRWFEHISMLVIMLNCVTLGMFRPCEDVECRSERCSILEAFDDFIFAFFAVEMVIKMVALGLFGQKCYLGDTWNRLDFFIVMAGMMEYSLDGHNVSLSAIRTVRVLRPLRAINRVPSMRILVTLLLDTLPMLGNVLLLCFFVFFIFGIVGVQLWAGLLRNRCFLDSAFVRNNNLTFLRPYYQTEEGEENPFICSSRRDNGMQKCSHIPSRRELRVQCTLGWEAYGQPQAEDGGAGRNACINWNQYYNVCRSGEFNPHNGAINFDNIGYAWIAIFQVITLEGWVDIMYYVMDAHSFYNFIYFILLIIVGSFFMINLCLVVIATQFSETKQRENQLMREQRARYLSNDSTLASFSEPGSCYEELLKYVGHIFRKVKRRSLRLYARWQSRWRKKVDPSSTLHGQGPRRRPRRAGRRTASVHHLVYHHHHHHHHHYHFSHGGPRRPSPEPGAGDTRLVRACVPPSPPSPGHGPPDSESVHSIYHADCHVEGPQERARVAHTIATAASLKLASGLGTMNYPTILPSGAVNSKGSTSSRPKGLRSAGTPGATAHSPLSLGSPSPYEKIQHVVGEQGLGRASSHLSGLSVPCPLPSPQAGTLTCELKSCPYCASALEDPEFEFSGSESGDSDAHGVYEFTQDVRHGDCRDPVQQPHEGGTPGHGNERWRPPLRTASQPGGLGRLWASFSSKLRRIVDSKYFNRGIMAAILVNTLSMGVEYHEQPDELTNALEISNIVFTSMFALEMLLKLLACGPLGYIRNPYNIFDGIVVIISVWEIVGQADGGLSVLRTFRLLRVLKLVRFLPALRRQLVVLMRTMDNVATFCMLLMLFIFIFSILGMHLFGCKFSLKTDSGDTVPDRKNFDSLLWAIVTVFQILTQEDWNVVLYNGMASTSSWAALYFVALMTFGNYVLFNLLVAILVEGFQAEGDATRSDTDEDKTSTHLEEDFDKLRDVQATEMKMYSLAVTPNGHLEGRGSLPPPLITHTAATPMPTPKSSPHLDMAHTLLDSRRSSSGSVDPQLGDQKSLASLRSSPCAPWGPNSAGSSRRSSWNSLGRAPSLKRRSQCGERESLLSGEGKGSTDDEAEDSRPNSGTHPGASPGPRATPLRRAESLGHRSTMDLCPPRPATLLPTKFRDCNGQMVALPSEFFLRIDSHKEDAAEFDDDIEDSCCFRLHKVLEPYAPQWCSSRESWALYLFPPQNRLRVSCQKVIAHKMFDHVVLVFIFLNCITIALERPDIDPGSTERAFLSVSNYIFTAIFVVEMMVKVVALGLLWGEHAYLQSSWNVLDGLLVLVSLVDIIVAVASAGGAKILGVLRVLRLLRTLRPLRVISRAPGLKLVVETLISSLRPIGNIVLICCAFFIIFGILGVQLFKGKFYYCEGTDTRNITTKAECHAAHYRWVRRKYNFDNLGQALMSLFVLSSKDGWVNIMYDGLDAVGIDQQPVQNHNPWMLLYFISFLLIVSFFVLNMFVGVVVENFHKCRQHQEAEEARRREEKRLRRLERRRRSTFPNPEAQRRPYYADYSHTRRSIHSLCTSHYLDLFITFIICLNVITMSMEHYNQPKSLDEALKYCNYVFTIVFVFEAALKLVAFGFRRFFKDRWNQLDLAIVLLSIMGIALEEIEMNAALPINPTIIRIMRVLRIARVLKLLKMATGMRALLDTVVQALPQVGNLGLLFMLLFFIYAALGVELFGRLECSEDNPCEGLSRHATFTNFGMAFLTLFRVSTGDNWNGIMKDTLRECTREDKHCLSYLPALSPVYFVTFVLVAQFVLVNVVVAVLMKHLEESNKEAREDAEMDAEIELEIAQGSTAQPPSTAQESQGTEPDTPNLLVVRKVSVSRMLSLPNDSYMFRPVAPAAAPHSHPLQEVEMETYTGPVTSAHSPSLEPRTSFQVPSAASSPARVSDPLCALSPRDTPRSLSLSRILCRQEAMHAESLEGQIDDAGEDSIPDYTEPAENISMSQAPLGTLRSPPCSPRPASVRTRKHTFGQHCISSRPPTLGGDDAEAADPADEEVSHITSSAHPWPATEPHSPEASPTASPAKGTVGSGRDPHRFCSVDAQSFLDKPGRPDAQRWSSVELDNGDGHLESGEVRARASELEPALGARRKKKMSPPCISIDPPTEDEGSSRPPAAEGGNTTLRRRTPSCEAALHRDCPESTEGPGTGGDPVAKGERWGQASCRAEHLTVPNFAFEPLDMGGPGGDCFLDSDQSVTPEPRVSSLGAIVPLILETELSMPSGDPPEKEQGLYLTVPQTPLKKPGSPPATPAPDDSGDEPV

inhibition at 1 µM (T-Cav3.2-channel; [3]) [%]	Structure (SMILES)	Inhibition ratio (%) of fatality in PTZ-model of mice (PTZ-induced seizures)	Latency to fatality (minutes) in PTZ model of mice (PTZ-induced seizures)	Inhibition (%) of Na- channel in DRG neurons (Na-channel; 1 µM)	Inhibition (%) of K-channel in DRG neurons, IA (rapid inactivating potassium current) (K-channel; 1 µM, IA) [%]	Inhibition (%) of K-channel in DRG neurons, IKd (delayed rectifier potassium current) (K-channel; 1 µM, IKd) [%]	further results
	O=C1c2cc(Cl)c(Cl)cc2C(=O)N1c1nnc(-c2ccc(Cl)s2)o1 [Compound 6, 5,6-Dichloro-2-(5-(5-chlorothiophen-2-yl)-1,3,4-oxadiazol-2-yl)isoindoline-1,3-dione]	0% and 0 (n=8) %	1.9±0.3 (n=8) minutes				inhibition at 3.3 µM (T-Cav3.2-channel; [3]): 9.8%; Inhibition (%) of Na- channel in DRG neurons (Na-channel; 3.3 µM): 100 (3.3 µM) (n=1) %; Inhibition (%) of K-channel in DRG neurons, IA (rapid inactivating potassium current) (K-channel; 3.3 µM, IA): −11.6%; Inhibition (%) of K-channel in DRG neurons, IKd (delayed rectifier potassium current) (K-channel; 3.3 µM, IKd): −17.8%
60.9	O=C(Nc1nnc(-c2ccccc2F)o1)c1ccc(Cl)s1 [Compound 15, 5-Chloro-N-(5-(2-fluorophenyl)-1,3,4-oxadiazol-2-yl)thiophene-2-carboxamide]						
	CC(C)(C)NC(=O)CN1CCC(CNC(=O)c2cc(F)cc(Cl)c2)CC1 [Compound Z944, reference compound]	33% and 33.3 (n=6) %	15.2±3.1 (n=6) minutes	49.7±6%	34.5±15.0	44.9±17.7	Inhibition (%) of T-Cav3.2- channel in HEK293 cells ([1]; 0.25 µM, HEK293 cells): 74.5±7.8 (0.25 µM, in HEK293 cells) (n=6) %; IC50 (Na-channel): 510 nM; Protective effect on seizures, pentylenetetrazole-induced fatality rat model [2]: 33%
79.5	O=C(CN1CCC(C(=O)Nc2nnc(-c3ccc(Cl)s3)o2)CC1)Nc1ccccc1 [Compound 9, 1-((Phenylcarbamoyl)methyl)-N-(5-(5-chlorothiophen-2-yl)-1,3,4-oxadiazol-2-yl)piperidine-4-carboxamide]						
5	O=C(CCc1cccc(Cl)c1)Nc1nnc(-c2ccccc2)o1 [Compound 10, 3-(3-Chlorophenyl)-N-(5-phenyl-1,3,4-oxadiazol-2-yl)propanamide]						
44.2 ± 5.6	c1ccc(-c2nnc(N3CCCCC3)o2)cc1 [Compound 12, 1-(5-Phenyl-1,3,4-oxadiazol-2-yl)piperidine]			25.7±6.3%	21.9±8.6	31.6±5.5	inhibition at 1 µM ([1]; HEK293, read-out: Inhibition (%) of T-Cav3.2- channel in HEK293 cells): 64.6%; IC50 (Na-channel): 2100 nM; IC50 (K-channel; read-out: IC50, K-channel IA in DRG neurons, IA): 19600 nM; IC50 (K-channel; read-out: IC50, K-channel IKd in DRG neurons, IKd): 2600 nM
	COCC(=O)O[C@]1(CCN(C)CCCc2nc3ccccc3[nH]2)CCc2cc(F)ccc2[C@@H]1C(C)C [Mibefradril]						IC50 (T-type calcium channels): 100 nM; IC50 (L-type calcium channels): 3000 nM
24.4 ± 9.6	O=C(Nc1nnc(-c2ccc(Cl)s2)o1)c1ccccc1 [Compound 8, N-(5-(5-Chlorothiophen-2-yl)-1,3,4-oxadiazol-2-yl)benzamide]			−71.8 (n=1) %	−18.7	−28.6	

Structure (SMILES)	inhibition at 1 µM (T-Cav3.2-channel; [3]) [%]	Inhibition ratio (%) of fatality in PTZ-model of mice (PTZ-induced seizures)	Latency to fatality (minutes) in PTZ model of mice (PTZ-induced seizures)	Inhibition (%) of Na- channel in DRG neurons (Na-channel; 1 µM)	Inhibition (%) of K-channel in DRG neurons, IA (rapid inactivating potassium current) (K-channel; 1 µM, IA) [%]	Inhibition (%) of K-channel in DRG neurons, IKd (delayed rectifier potassium current) (K-channel; 1 µM, IKd) [%]	further results
O=C(CN1CCCCC1)Nc1nnc(-c2ccccc2)o1 [Compound 13, N-(5-Phenyl-1,3,4-oxadiazol-2-yl)-2-(piperidin-1-yl)acetamide]	55.4 ± 28.7	0 (n=7) %	3.7±1.8 (n=7) minutes	−2.7 (n=1) %	19.9	36.5	
O=C(CCc1cccc(Cl)c1)Nc1nnc(-c2ccc(Cl)s2)o1 [Compound 7, 3-(3-Chlorophenyl)-N-(5-(5-chlorothiophen-2-yl)-1,3,4-oxadiazol-2-yl)propanamide]	20.4 ± 1.9	30% and 28.6 (n=7) %	13.6±1.8 (n=7) minutes				Inhibition (%) of Na- channel in DRG neurons (Na-channel; 3.3 µM): 82.2 (3.3 μM) (n=1) %; Inhibition (%) of K-channel in DRG neurons, IA (rapid inactivating potassium current) (K-channel; 3.3 µM, IA): −26.0%; Inhibition (%) of K-channel in DRG neurons, IKd (delayed rectifier potassium current) (K-channel; 3.3 µM, IKd): −15.6%
N#CC1CCN(CC(=O)Nc2nnc(-c3ccccc3)o2)CC1 [Compound 14, 2-(4-Cyanopiperidin-1-yl)-N-(5-phenyl-1,3,4-oxadiazol-2-yl)acetamide]	69.6 ± 6.2	14 (n=7) %	11.8±2.5 (n=7) minutes	−4.7 (n=1) %	12.9	30.0	
O=C(Nc1nnc(-c2ccccc2)o1)c1ccc(Cl)s1 [Compound 11, 5-Chloro-N-(5-phenyl-1,3,4-oxadiazol-2-yl)thiophene-2-carboxamide]	50 ± 9.7	72.1% and 72.7 (n=11) %	15.3±2.4 (n=11) minutes	16.5±8.9 (n=7) %	18.9±11.8	24.1±14.6	IC50 (T-Cav3.2-channel): 930 nM
